Results taken from PubChem BioAssay.
The source made the active and inactive calls.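 Rule for the calls, unless noted: active = viability at or below 30% in both replicate assays; inconclusive = viability at or below 30% in just one of the two assays; inactive = the rest.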

Experiments:
[1] = reducers of endogenous Her2 protein level, primary screen, SKBR3 breast tumor cells, AlphaScreen, ATP viability (AID 461;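 active = Her2 level under about 52% in both replicate screens, with viability over 70% of control, limit read from the data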;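 for Her2 level: lower value means less Her2 protein in the cells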;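 for viability: percent of carrier control wells set as 100% viability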); conditions: 18-24 h, measured here: SKBR3 viability, ATP luminescence, at 10 µM
[2] = biological target: Receptor tyrosine-protein kinase erbB-2 (Homo sapiens) (UniProt P04626); assay: as above; conditions: 18-24 h, at 10 µM, stronger effect = lower value
Receptor tyrosine-protein kinase erbB-2 (Homo sapiens), sequence (P04626 whole entry, looked up): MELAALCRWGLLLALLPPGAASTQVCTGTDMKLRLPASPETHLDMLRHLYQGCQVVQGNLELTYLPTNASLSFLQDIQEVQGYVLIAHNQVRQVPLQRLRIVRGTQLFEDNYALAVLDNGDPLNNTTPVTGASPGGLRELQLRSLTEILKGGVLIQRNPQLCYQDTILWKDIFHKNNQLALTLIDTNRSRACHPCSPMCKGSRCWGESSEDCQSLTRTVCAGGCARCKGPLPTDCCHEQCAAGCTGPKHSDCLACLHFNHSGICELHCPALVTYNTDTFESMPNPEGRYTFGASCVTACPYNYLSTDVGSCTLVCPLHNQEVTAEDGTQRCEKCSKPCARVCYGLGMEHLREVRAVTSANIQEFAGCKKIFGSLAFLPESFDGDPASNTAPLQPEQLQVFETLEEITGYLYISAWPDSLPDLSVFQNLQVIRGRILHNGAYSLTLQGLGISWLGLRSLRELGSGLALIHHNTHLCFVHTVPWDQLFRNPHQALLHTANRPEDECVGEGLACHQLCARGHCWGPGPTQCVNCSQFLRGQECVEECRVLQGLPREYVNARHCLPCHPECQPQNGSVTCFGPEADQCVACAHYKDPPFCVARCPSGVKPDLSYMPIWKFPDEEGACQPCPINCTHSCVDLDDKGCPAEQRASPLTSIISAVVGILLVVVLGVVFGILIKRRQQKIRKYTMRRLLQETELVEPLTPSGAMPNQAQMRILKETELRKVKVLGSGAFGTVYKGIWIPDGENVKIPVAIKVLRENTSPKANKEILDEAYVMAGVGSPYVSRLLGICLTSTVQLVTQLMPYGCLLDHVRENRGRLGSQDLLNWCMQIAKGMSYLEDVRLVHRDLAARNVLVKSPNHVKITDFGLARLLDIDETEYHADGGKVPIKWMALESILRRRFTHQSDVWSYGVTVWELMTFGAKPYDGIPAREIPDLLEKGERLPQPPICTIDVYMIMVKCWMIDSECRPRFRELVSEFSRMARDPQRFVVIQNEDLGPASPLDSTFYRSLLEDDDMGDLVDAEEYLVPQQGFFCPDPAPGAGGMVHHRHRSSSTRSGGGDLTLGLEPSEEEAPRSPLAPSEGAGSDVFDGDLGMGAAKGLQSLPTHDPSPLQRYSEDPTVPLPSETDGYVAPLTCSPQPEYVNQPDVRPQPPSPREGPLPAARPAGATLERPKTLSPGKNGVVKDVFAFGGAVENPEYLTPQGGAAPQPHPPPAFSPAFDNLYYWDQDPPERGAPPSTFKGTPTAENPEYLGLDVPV

[3] = SK-BR-3 cell growth inhibitors, pilot screen, 24 h, human (AID 572;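 active = viability at or below 10% of carrier control in both of two separate runs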;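 note: compound exposure lasted between 18 and 24 h rather than exactly 24 h; 100% = carrier-treated control wells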); conditions: SK-BR-3 viability, CellTiter-Glo luminescence, at 10 µM, stronger effect = lower value
[4] = HUVEC growth inhibition – cell-based, human, primary screen (AID 575); conditions: HUVEC proliferation, CellTiter-Glo luminescence, 72 h; at 10 µM; stronger effect = lower value;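 note: 100% = median of untreated cell wells with 0.1% DMSO on each plate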
In short: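 Assay system: Primary human umbilical vein endothelial cells | Quantity: 1250 cells per well | Medium: Supplemented EBM, 2% fetal bovine serum | Detection: CellTiter-Glo luminescence measuring cellular ATP | Read-out: % viability vs DMSO wells | Plate: Collagen-coated 384-well format | Times: 72 h exposure, 37 °C, 5% CO2, 30 min RT equilibration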

[5] = growth inhibitors of H69AR lung tumor, primary screen, human, duplicate replicates (AID 580;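 active = viability at or under a set limit in both replicates, limit being median viability minus 3 SD, cut at about 48% in these data, passing the limit was not always enough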;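 note: 100% = mean luminescence of untreated wells and 0% = no signal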); conditions: H69AR lung tumor cells viability, ATP luminescence, 72 h; at 10 µM; stronger effect = lower value
[6] = reversal of MRP1-mediated doxorubicin resistance, pilot screen, H69AR cells, doxorubicin co-treatment (AID 601;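 active = viability loss from added drug above about 55%, and viability with drug at most 40%, in both replicates, limit read from the data, passing the limit was not always enough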); conditions: CellTiter-Glo, 72 h, at 10 µM; for differential viability (reversal): stronger effect = higher value
[7] = 384-well plate pilot, post-Golgi transport modulator project, inhibition of yeast transport mutant growth (AID 636; in the data active = inhibition above about 31%); conditions: absorbance 615 nm, about 18 h, stronger effect = higher value
[8] = growth suppression of yeast trafficking mutant, preliminary HTS, modulators of trafficking downstream of Golgi apparatus project, 1536-format plate, OD 615 nm (AID 637; in the data active = inhibition above about 30%); conditions: yeast transport mutant growth, absorbance 615 nm, 18 h; stronger effect = higher value
[9] = H69AR cells + 2 uM doxorubicin, measured here: viability with 2 uM doxorubicin, stronger effect = lower value
[10] = H69AR cells, compound alone cytotoxicity

Row | SMILES | viability [1] | Her2 level [2] | viability [3] | viability [4] | viability [5] | differential viability (reversal) ([6]; H69AR cells + 2 uM doxorubicin) | viability [6, 9] | viability [6, 10] | inhibition [7] | inhibition [8]
1 | Cn1c2ccccc2c2c(C(=O)NCCCN3CCCC3=O)cn(C3CCCCC3)c(=O)c21 | 86% | 88.5% (inactive) | 86% (inactive) | 95.9% (inactive) | 83.7% (inactive) | 3.06% (inactive) | 80.7% | 83.7% | -4.53% (inactive) | -0.49% (inactive)
2 | COc1cc(NC(=O)Cc2cccs2)ccc1-n1cnnn1 | 97% | 95.5% (inactive) | 97% (inactive) | 97% (inactive) | 102% (inactive) | 7.88% (inactive) | 94.4% | 102% | -6.13% (inactive) | 1.29% (inactive)
3 | COC(=O)Nc1ccc(C)cc1NC(=O)OC | 86.5% | 102% (inactive) | 86.5% (inactive) | 96.4% (inactive) | 107% (inactive) | 7.78% (inactive) | 99.5% | 107% | 0.67% (inactive) | -6.61% (inactive)
4 | CCNC(=O)CC1C(=O)N(c2ccc(F)cc2)C(=O)N1CCC(C)C (stereo not given) | 103% | 80.5% (inactive) | 103% (inactive) | 98.4% (inactive) | 92.9% (inactive) | 8.4% (inactive) | 84.5% | 92.9% | 0.66% (inactive) | -3.64% (inactive)
5 | CCOc1ccc2cc(C#N)c(SCC(=O)N3CCCC3)nc2c1 | 71.5% | 112% (inactive) | 71.5% (inactive) | 85.3% (inactive) | 87.3% (inactive) | 11.5% (inactive) | 75.8% | 87.3% | 6.45% (inactive) | -3.64% (inactive)
6 | O=C(CCCCCn1c(SCc2ccncc2)nc2ccccc2c1=O)NCc1ccco1 | 80.5% | 70.5% (inactive) | 80.5% (inactive) | 96.9% (inactive) | 74.6% (inactive) | -13% (inactive) | 87.6% | 74.6% | -1.18% (inactive) | -5.71% (inactive)
7 | CCN1CCN(c2c(Cl)cccc2NC(=O)c2ccco2)CC1 | 67.5% | 88% (inactive) | 67.5% (inactive) | 98.1% (inactive) | 97.5% (inactive) | 7.33% (inactive) | 90.1% | 97.5% | -3.33% (inactive) | -0.32% (inactive)
